Source: article PMC6209313 (Molecular Pharmaceutics, 2018)
≈ marks a conversion by molar mass, not a printed value. Where two headings read alike, the source gives them in different places.

How the values were obtained:
[1] = cited from earlier work; for solid form of precipitate during dispersion: dispersion (dilution in bile) ref 13; for solid form of precipitate during digestion: in vitro digestion of LBFs ref 11-17; for solid form of precipitate in vitro and in vivo: drug loaded into LBFs ref 41
[2] = Solid state characterization of drug precipitate; type: physicochemical; details: IIIB-MC, 60 min of digestion, PLM and Raman
Method in brief: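 Drug-loaded IIIB-MC (1.25 g in 45 mL medium, pH-stat 6.5, 37 °C) digested with pancreatin. The pellet at 60 min was imaged immediately by crossed-polarizer light microscopy. Raman used 785 nm at 400 mW over 100–1890 cm–1, with SNV baseline correction and blank-pellet background correction. References were crystalline drug, blank and drug-spiked blank pellets, and melt-quenched amorphous drug.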

[3] = Dose number; type: physicochemical; details: for Do 80%: 80% of maximum drug load, 45 mL digestion medium; for lipolysis Do: applied drug load during in vitro lipolysis; for Do value: 80% loading, lipid-rich LBFs after digestion, maximum-value of 0.5 observed
[4] = In vitro lipolysis of drug-loaded IIIB-MC, quantification of precipitated drug; type: physicochemical; details: for degree of precipitated drug: 60 min of digestion; for precipitation during lipolysis at 80% loading: data not shown
[5] = Maximum drug loading capacity; type: physicochemical; details: 37 °C, mean (sd)
[6] = Drug solubility in lipolysis medium; type: physicochemical; details: for solubility at 24 h: dispersion medium of blank (placebo) LBF lipolysis, all LBFs, pH 6.5; for solubility fold-increase between dispersion and digestion media: IIIA-LC
Method in brief: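 Placebo LBF digested in pH 6.5 buffer (2 mM Tris-maleate, 1.4 mM CaCl2·2H2O, 150 mM NaCl, FaSSIF 3.0 mM taurocholate/0.75 mM lecithin), 37 °C, porcine pancreatin. Media sampled at 10 min dispersion and 60 min digestion, lipase inhibited with 4-bromophenyl boronic acid, centrifuged. Supernatant shaken with excess crystalline drug at 37 °C, pH readjusted to 6.5. HPLC at 5 h and 24 h; value is mean of 24 h triplicates.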

[7] = Acid/base/neutral class and ionization at the pH of lipolysis; type: physicochemical; details: pH 6.5

SMILES | solid form of precipitated drug in the pellet [2] | Do 80% ([3]; IIIA-LC) | Do 80% ([3]; IIIB-MC) | Do 80% ([3]; IV) | maximum drug loading capacity (loading) ([5]; IIIA-LC) | maximum drug loading capacity (loading) ([5]; IIIB-MC) | maximum drug loading capacity (loading) ([5]; IV) | solid form of precipitate during digestion [1] | other results
COc1ccccc1OCCNCC(O)COc1cccc2[nH]c3ccccc3c12 (stereo not shown) [Carvedilol] |  |  |  |  |  |  |  | amorphous form | solid form of precipitate during dispersion [1]: crystalline form
Cc1c(Cl)cccc1Nc1ccccc1C(=O)O [Tolfenamic acid] |  |  |  |  |  |  |  | crystalline form | 
CC(C)OC(=O)C(C)(C)Oc1ccc(C(=O)c2ccc(Cl)cc2)cc1 [Fenofibrate] |  |  |  |  |  |  |  | crystalline form | solid form of precipitate in vitro and in vivo [1]: crystalline form
CCC(C)(C)C(=O)O[C@H]1C[C@@H](C)C=C2C=C[C@H](C)[C@H](CC[C@@H]3C[C@@H](O)CC(=O)O3)[C@H]21 [Simvastatin] |  |  |  |  |  |  |  | amorphous form | 
CCOC(=O)N1CCC(=C2c3ccc(Cl)cc3CCc3cccnc32)CC1 [Loratidine] |  |  |  |  |  |  |  | crystalline form | solid form of precipitate during dispersion [1]: crystalline form

The next lines start with results.

solid form of precipitated drug in the pellet [2] | Do 80% ([3]; IIIA-LC) | Do 80% ([3]; IIIB-MC) | Do 80% ([3]; IV) | maximum drug loading capacity (loading) ([5]; IIIA-LC) | maximum drug loading capacity (loading) ([5]; IIIB-MC) | maximum drug loading capacity (loading) ([5]; IV) | SMILES | solid form of precipitate during digestion [1] | other results
crystalline form | 1.4 | 2.9 | 4.6 |  |  |  | COC1=CC(=O)C[C@@H](C)[C@]12Oc1c(Cl)c(OC)cc(OC)c1C2=O [Griseofulvin] |  | degree of precipitated drug [4]: 11%; precipitation during lipolysis at 80% loading [4]: did not precipitate
hydrate form | 14.5 | 54.6 | 55.8 | 13.6 (0.4) mg/g | 50.9 (1.6) mg/g | 80.7 (4.5) mg/g | O=C(Nc1ccc([N+](=O)[O-])cc1Cl)c1cc(Cl)ccc1O [Niclosamide] |  | lipolysis Do ([3]; IIIB-MC): 11.1; solubility at 24 h [6]: < 80 µg/mL
crystalline and amorphous mixture | 6.8 | 9.1 | 11.1 | 75.4 (4.7) mg/g | 176.2 (2.1) mg/g | 218.0 (9.3) mg/g | CCOC(=O)C1=C(C)NC(C)=C(C(=O)OC)C1c1cccc(Cl)c1Cl (stereo not shown) [Felodipine] |  | lipolysis Do ([3]; IIIB-MC): 9.1
 | 0.2 | 0.5 | 1.4 | 9.7 (1.2) mg/g | 23.0 (1.0) mg/g | 29.9 (1.5) mg/g | CC(=O)N1CCN(c2ccc(OCC3COC(Cn4ccnc4)(c4ccc(Cl)cc4Cl)O3)cc2)CC1 (stereo not shown) [Ketoconazole] |  | Do value [3]: ≤ 1; extent of ionization [7]: 42%; solubility fold-increase between dispersion and digestion media [6]: 2 fold
 | 0.0 | 0.1 | 0.4 | 3.9 (1.2) mg/g | 17.7 (1.2) mg/g | 21.5 (2.1) mg/g | O=C(CCCN1CCC(O)(c2ccc(Cl)cc2)CC1)c1ccc(F)cc1 [Haloperidol] |  | Do value [3]: ≤ 1; extent of ionization [7]: 99%; solubility fold-increase between dispersion and digestion media [6]: 11 fold
 | 0.2 | 0.5 | 2.1 | 34.5 (3.2) mg/g | 41.8 (0.7) mg/g | 43.2 (1.7) mg/g | C(=C\c1ccccc1)/CN1CCN(C(c2ccccc2)c2ccccc2)CC1 [Cinnarizine] | amorphous character or in a molecular dispersion with digestion components | Do value [3]: ≤ 1; extent of ionization [7]: 90%; solubility fold-increase between dispersion and digestion media [6]: 6 fold; solid form of precipitated material ([1]; pH 4.0, 5.5, and 6.5 (ionized) ref 12): noncrystalline; solid form of precipitated material ([1]; pH 8.0 (unionized) ref 12): crystalline
crystalline form | 4.9 | 9.5 | 13.5 | 16.4 (0.7) mg/g | 38.8 (1.4) mg/g | 50.1 (1.2) mg/g | C#C[C@]1(O)CC[C@H]2[C@@H]3CCC4=Cc5oncc5C[C@]4(C)[C@H]3CC[C@@]21C [Danazol] | crystalline form | lipolysis Do ([3]; IIIB-MC): 4.8; solid form of precipitate in previous in vitro lipolysis studies [1]: crystalline form; solid form of precipitate in vitro and in vivo [1]: crystalline form
crystalline and amorphous mixture | 0.7 | 1.6 | 2.4 | 31.9 (1.1) mg/g | 84.7 (3.5) mg/g | 121.3 (4.2) mg/g | COc1ccc2c(c1)c(CC(=O)O)c(C)n2C(=O)c1ccc(Cl)cc1 [Indomethacin] |  | degree of precipitated drug [4]: 2%; precipitation during lipolysis at 80% loading [4]: did not precipitate; solubility at 24 h [6]: 1500 to 1700 µg/mL (≈ 4.19 to 4.75 mM)
